OX1R antag-1: blocks the human orexin 1 receptor | O43613 | OX1R-expressing cells, FRET antagonist read-out | inhibition, % at 6.6 µM | 330,000 compounds, 1.8% hits | AID 485270; in the data active = inhibition mostly above about 38%, no sharp cut-off; inactive = mostly below about 40%
V1R ag counter: V1a receptor agonism, counter-screen for OXTR agonists | activation, % at 3 µM | P37288 | CHO-V1R cells, Fluo-8 calcium fluorescence, agonist mode; 0% DMSO, 100% 3 nM vasopressin | 320,000 compounds, 0.25% hits;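 active = activation above the mean activation of all tested compounds plus 3 SD, per screening run, cut at about 20% in these data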;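 note: signal is peak over basal fluorescence ratio across a 100 second FLIPR read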
Target sequence (P37288 whole entry, looked up): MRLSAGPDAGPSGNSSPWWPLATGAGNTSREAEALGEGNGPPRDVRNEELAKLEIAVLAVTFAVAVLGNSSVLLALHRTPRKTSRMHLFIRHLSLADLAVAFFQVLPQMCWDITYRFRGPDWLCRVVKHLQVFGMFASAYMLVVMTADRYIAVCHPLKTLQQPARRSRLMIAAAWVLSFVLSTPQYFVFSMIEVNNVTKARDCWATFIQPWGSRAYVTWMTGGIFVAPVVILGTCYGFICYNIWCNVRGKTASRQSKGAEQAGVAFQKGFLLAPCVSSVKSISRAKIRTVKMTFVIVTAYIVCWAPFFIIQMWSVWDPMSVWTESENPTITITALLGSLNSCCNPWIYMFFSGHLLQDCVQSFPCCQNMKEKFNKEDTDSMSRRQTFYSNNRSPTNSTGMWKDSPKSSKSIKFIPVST
OXTR agonist: agonists of human oxytocin receptor; CHO-OTR cells, Fluo-8 calcium fluorescence; normalized: DMSO 0%, oxytocin 100%; AID 2435; P30559; 320,000 compounds, 0.32% hits; activation, % at 3 µM;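 active = activation above the mean of all tested compounds plus 3 SD, cutoff set per screening run, cut at about 20% in these data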;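 note: peak over basal fluorescence ratio from a 100 s FLIPR kinetic read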
OXTR potentiate: potentiators of human oxytocin receptor; CHO-OTR cells, Fluo-8 calcium fluorescence, potentiator mode; 0% = oxytocin EC15, 100% = EC100; activation, % at 3 µM; AID 2445; 320,000 compounds, 0.061% hits;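 active = activation above that plate's cutoff, the mean activation of tested compounds plus 3 SD, cut at about 6.6% in these data, passing the limit was not always enough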
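Assay system: CHO cell line stably expressing human OTR | Also added: Oxytocin at about EC15, sub-maximal agonist stimulus | Times: Compound 6 min at room temperature before oxytocin, 100 s read | Measured by: Fluo-8 intracellular calcium fluorescence, ex 470-495, em 515-575 nm | Controls: EC15 oxytocin alone as 0%, 75 nM oxytocin as 100%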
OX1R antag-2: human HCRTR1 antagonism; CHO/OX1R cells, Fluo-8 calcium fluorescence, orexin A; O43613; inhibition, % at 5 µM; AID 434989; 330,000 compounds, 0.43% hits;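 active = inhibition above its plate's threshold, mean inhibition of all tested compounds on the plate plus 3 SD, cut at about 37% in these data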
CHO parental Ca: counter-screen for OX1R antagonists: effect in parental CHO cells | parental CHO-K1, ATP-induced calcium, Fluo-8 fluorescence | inhibition, % at 5.6 µM | 330,000 compounds, 0.63% hits | AID 463079;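 active = inhibition above that plate's mean sample inhibition plus 3 SD, cut at about 26% in these data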
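Test system: parental CHO cells; detection: calcium-sensitive Fluo-8 fluorescence; evaluation: percent inhibition of calcium signal; also added: ATP as calcium-mobilizing challenge; repeats: one well per compound; control set: ATP-challenged DMSO wells low, unchallenged DMSO wells high; compound: single nominal dose of 5.6 µM per compound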
A number is an active result; - = inactive. Rows were chosen to be rich in hits. Some 2.7% of all compounds tested hit in one or more screens of this group.

SMILES	OX1R antag-1	V1R ag counter	OXTR agonist	OXTR potentiate	OX1R antag-2	CHO parental Ca
Cc1ccc(N2C(=O)CCC(C(=O)O)C2c2cccs2)cc1 (stereo unspecified)	-	-	-	-	-	-
CCc1ccc(NC(=O)C2CCN(S(=O)(=O)c3ccc4c(c3)CC(C)N4C(C)=O)CC2)cc1 (stereo unspecified)	-	-	-	-	-	35.9
Cc1c(Br)c([N+](=O)[O-])nn1CC(=O)NCC1CCCO1 (stereo unspecified)	-	-	-	-	-	-
CCN(CC)S(=O)(=O)c1ccc(Cl)c(C(=O)Nc2ccc(Cl)cc2[N+](=O)[O-])c1	-	-	-	-	-	50
Cc1c(C(=O)Nc2ccncc2)sc2nc(-c3ccccc3)cn12	37	-	-	-	-	-
COc1ccc(CC(=O)N(Cc2ccccc2)c2ccccc2)cc1S(=O)(=O)N1CCOCC1	58.0	-	-	-	-	-
O=C(Nc1cc(Cl)cc(Cl)c1)Nc1cnccn1	-	-	-	-	-	35.9
CC(=O)Nc1ccccc1NC(=O)C/C(C)=N/NC(=O)C(=O)N1CCCCC1	-	-	-	-	-	-
O=C(Nc1ncn[nH]1)c1ccc([N+](=O)[O-])cc1[N+](=O)[O-]	53	-	-	-	-	-
Cc1ccnn1CC(=O)N/N=C/c1ccc([N+](=O)[O-])s1	51.2	-	-	-	-	-
Cc1ccc(Oc2ccc(OCC(=O)Nc3ccncc3)cc2)cc1	-	-	-	-	50	58
CSc1ncccc1C(=O)OCC(=O)N(CC(C)C)C1CCS(=O)(=O)C1 (stereo unspecified)	-	-	-	-	-	-
COc1cc(-c2nnc(COC(=O)CSc3cc(C)c4ccccc4n3)o2)cc(OC)c1OC	70	-	-	-	-	-
CCCCOc1ccc(C(=O)Nc2ccncc2)cc1	-	-	-	-	45	42
COc1ccccc1/C=N/NC(=O)c1nnn(-c2nonc2N)c1CN(C)c1ccccc1	-	-	-	-	-	-
CCOc1ccc(NC(=O)CC(=O)Nc2ccc(OCC)cc2)cc1	-	-	-	-	-	-
COc1ccc2nc(NC(=O)Nc3ccccc3OC)sc2c1	66	-	-	-	-	-
CC(NC(=O)C1CCC(C(C)(C)C)CC1)C(c1ccccc1)N1CCOCC1 (stereo unspecified)	-	-	-	-	-	-
O=C1c2cccc3c(N4CCCCC4)ccc(c23)C(=O)N1c1ccc(O)cc1	-	23	22	-	-	-
Cc1ccc(N=Cc2c(O)c3ccccc3oc2=O)c(C)c1	-	-	-	-	-	-
Cc1ccc(C(=O)NCC(=O)OCC(=O)/C=C2\N(C)c3ccccc3C2(C)C)cc1C	-	-	-	-	-	-
CNc1ccccc1C(C)(C)c1cc(-c2cccc(OC)c2)no1	-	-	-	-	-	41
CCn1c(CCl)nc2cc(S(=O)(=O)N3CCOCC3)ccc21	-	-	-	-	-	-
Cc1ccc(C(=O)NNC(=S)NC(=O)c2ccc(Cl)cc2)cc1	-	81.4	91.3	-	70.6	34.4
O=C(NCCc1ccc(F)cc1)C(=O)NCC1CCCN1S(=O)(=O)c1cccs1 (stereo unspecified)	69	-	-	-	-	-
SMILES	OX1R antag-1	V1R ag counter	OXTR agonist	OXTR potentiate	OX1R antag-2	CHO parental Ca
CC1CCC(NC(=O)CN2C(=O)C3CC=CCC3C2=O)CC1 (stereo unspecified)	-	-	-	-	-	-
CC(C)(C)OC(=O)NCc1ccc(CNC(=O)c2nc[nH]c2C(=O)NCc2ccc(CNC(=O)OC(C)(C)C)cc2)cc1	-	-	-	-	-	-
Cc1cccc(NC(=O)CCNS(=O)(=O)c2cccc3nsnc23)c1C	-	-	-	-	-	-
COc1ccc(NC(=O)CSc2nnc(-c3ccccc3)n2Cc2ccco2)cc1OC	38	-	-	-	-	-
CC(C)(C)c1cc(C(=O)N/N=C/c2ccccn2)n[nH]1	-	-	-	-	-	-
COc1cccc(NC(=O)COc2ccc(Br)c(C)c2)c1	-	-	-	-	-	-
COc1ccc(NC(=O)CSCc2cc(=O)n3c(C)csc3n2)cc1	-	-	-	-	-	-
COC(=O)C1=NN(C(=O)c2cccc(Br)c2)C(O)(c2ccc(Cl)cc2)C1 (stereo unspecified)	50	-	-	-	-	-
CCCCCNC(=O)c1ccc2c(=O)[nH]c3c(C(=O)NCC4CCCO4)sc(=S)n3c2c1 (stereo unspecified)	79	-	-	-	-	-
Cc1ccc(NC(=O)COc2cccc(C)c2C)cc1S(=O)(=O)N1CCCCCC1	-	-	-	-	-	-
COc1cc(OC)cc(C(=O)NC(C(=O)N2CCc3ccccc3C2)C(C)C)c1 (stereo unspecified)	-	-	-	-	-	-
O=C(N/N=C/c1ccc([N+](=O)[O-])s1)C(O)c1ccccc1 (stereo unspecified)	56.1	-	-	-	-	-
Cc1ccc(S(=O)(=O)/N=C(/Nc2ccc([N+](=O)[O-])cc2[N+](=O)[O-])c2ccccc2)cc1	52	-	-	-	-	-
Cc1c(C(=O)OCC(=O)Nc2ccc(S(N)(=O)=O)cc2)oc2c1ccc1ccccc12	-	-	-	-	-	40.9
O=C(CSc1ncccn1)N/N=C/c1cccc([N+](=O)[O-])c1	72	-	-	-	-	-
N#Cc1c(-c2ccccc2)cc(-c2ccccc2)nc1SCCC(=O)O	74	-	-	-	-	-
COc1ccc(C(C)(C)C)cc1NC(=O)C1CC(=O)N(C2CCCC2)C1 (stereo unspecified)	-	-	-	-	-	-
CC(=O)c1ccc(-c2ccc(C(=O)NCC(c3ccc(F)cc3)N3CCOCC3)o2)cc1 (stereo unspecified)	-	-	-	-	-	-
O=C(Nc1ccc(N2CCOCC2)cc1)C1CCN(S(=O)(=O)c2ccccc2F)CC1	-	-	-	-	-	-
COC(=O)c1ccc(NC(=O)CSc2ccccn2)cc1	-	-	-	-	-	-
O=C(Nc1cccc(-c2cn3ccccc3n2)c1)c1cccs1	71.0	-	-	-	-	-
Oc1ccccc1-c1nc(NCc2ccco2)c2ccccc2n1	40	-	-	-	-	-
Cc1ccc(S(=O)(=O)Nc2ccccc2C(=O)Nc2nc(-c3ccc(F)cc3)cs2)cc1	67	-	-	-	52	-
COc1ccc(OC)c(S(=O)(=O)n2ccnc2C(C)C)c1	-	-	-	-	-	-
CCN(Cc1ccncc1)C(=O)c1cc(COc2c(C)cccc2C)on1	-	-	-	-	-	-

Screening data deposited in PubChem by The Scripps Research Institute Molecular Screening Center.
